Laboratory results from ChEMBL document CHEMBL1144245, “Discovery of 4-aryl-2-oxo-2H-chromenes as a new series of apoptosis inducers using a cell- and caspase-based high-throughput screening assay” (Bioorg Med Chem Lett, 2008).

Legend:
T47D [1] = assay: Induction of apoptosis in human T47D cells assessed as caspase 3 activation by HTS assay; type: functional, cell-based
SNU-398 [2] = assay: Induction of apoptosis in human SNU398 cells assessed as caspase 3 activation by HTS assay; type: functional, cell-based
HCT-116 = assay: Induction of apoptosis in human HCT 116 cells assessed as caspase 3 activation by HTS assay; type: functional, cell-based
T47D [3] = assay: Growth inhibition of human T47D cells; type: functional
Summary of the method: (§1)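 Growth inhibition assay in T47D, HCT116 and SNU398 cells, run in 96-well format. GI50 reported as mean ± SEM of three or more experiments.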

[4] = Growth inhibition of human HCT 116 cells; type: functional; summary of the method: as §1
SNU-398 [5] = assay: Growth inhibition of human SNU398 cells; type: functional; summary of the method: as §1

| EC50 (T47D [1]) | EC50 (SNU-398 [2]) | EC50 (HCT-116) | GI50 (T47D [3]) | GI50 (SNU-398 [5]) | Compound | GI50 [4] |
| --- | --- | --- | --- | --- | --- | --- |
| 0.073 µM | – | – | – | – | COc1cc(C2C(C#N)=C(N)Oc3cc(N(C)C)ccc32)cc2c1OCO2 (stereo not given) | – |
| 0.024 µM | 0.013 µM | 0.02 µM | – | – | COc1cc(OC)cc(-c2c(C#N)c(=O)oc3c2ccc2c3ccn2C)c1 | – |
| 0.027 µM | 0.017 µM | 0.027 µM | 0.025 µM | 0.0079 µM | COc1cc(-c2c(C#N)c(=O)oc3c2ccc2c3ccn2C)cc2c1OCO2 | 0.026 µM |
| 0.019 µM | 0.014 µM | 0.016 µM | – | – | Cc1cncc(-c2c(C#N)c(=O)oc3c2ccc2c3ccn2C)c1 | – |
| 0.024 µM | 0.0096 µM | 0.014 µM | – | – | Cn1ccc2c3oc(=O)c(C#N)c(-c4cccc(Br)c4)c3ccc21 | – |
| 0.82 µM | 0.49 µM | 0.99 µM | 0.63 µM | 0.44 µM | COc1cc(-c2c(C#N)c(=O)oc3cc(N)ccc23)cc(Br)c1OC | 0.63 µM |
| 0.28 µM | 0.26 µM | 0.4 µM | 0.62 µM | 0.15 µM | COc1cc(-c2c(C#N)c(=O)oc3cc(N(C)C)ccc23)cc(Br)c1OC | 0.46 µM |
| 0.017 µM | 0.015 µM | 0.018 µM | – | – | COc1cc(OC)cc(-c2c(C#N)c(=O)oc3cc(OC)ccc23)c1 | – |
| 0.053 µM | 0.029 µM | 0.059 µM | – | – | COc1cccc(-c2c(C#N)c(=O)oc3cc(OC)ccc23)c1 | – |
| 6.9 µM | 5.5 µM | 9.4 µM | – | – | COc1cc(-c2c(C#N)c(=O)oc3cc(Cl)ccc23)cc(Br)c1OC | – |
| 3 µM | 2.5 µM | 4.8 µM | – | – | COc1cc(-c2c(C#N)c(=O)oc3c2ccc2cnccc23)cc(Br)c1OC | – |
| 0.043 µM | 0.017 µM | 0.02 µM | – | – | COc1cccc(-c2c(C#N)c(=O)oc3c2ccc2c3ccn2C)c1 | – |
| 0.043 µM | 0.0095 µM | 0.013 µM | – | – | Cn1ccc2c3oc(=O)c(C#N)c(-c4cccc([N+](=O)[O-])c4)c3ccc21 | – |
| 0.042 µM | 0.026 µM | 0.041 µM | – | – | COc1ccc2c(-c3cc(Br)c(OC)c(OC)c3)c(C#N)c(=O)oc2c1 | – |
| 0.013 µM | 0.006 µM | 0.01 µM | 0.0007 µM | 0.0003 µM | COc1cc(-c2c(C#N)c(=O)oc3c2ccc2c3ccn2C)cc(Br)c1OC | 0.0009 µM |
